Sampled rows, rich in hits. Any-hit rate of the full collection: about 1.8%.
Jurkat NFkB inh: inhibitors of the PMA/ionomycin-induced NF-kB reporter in Jurkat cells | PMA/ionomycin-induced NF-kB luciferase reporter, luminescence | inhibition, % at 4 µM | 330,000 tested, 0.53% active; in the data active means inhibition above about 50%
NR2E3 ag-1: human photoreceptor-specific nuclear receptor agonism | CHO-S Gal4-NCOR/VP16-NR2E3 two-hybrid, luciferase | AID 602229 | inhibition of corepressor binding, % at 3.98 µM | Q9Y5X4 | 360,000 tested, 0.35% active;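 active means inhibition above the mean of all tested compounds plus 3 SD, cut at about 70% in these data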;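 further: 0% = DMSO with NR2E3 transfected cells and 100% = cells lacking NR2E3 construct; higher means lower luciferase signal from less NR2E3 corepressor binding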
GalR3 antagonist: antagonists of human GalR3 | O60755 | HEK293 GalR3-CNG cAMP membrane potential fluorescence; galR3 body fused to GalR1 C-terminus | inhibition, % at 3 µM | 360,000 tested, 0.44% active | AID 651719;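 active means inhibition above the screen-wide average plus 3 SD, cut at about 13% in these data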;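 further: forskolin and galanin both at EC90 stimulate the cells; cAMP rise reported by CNG channel membrane potential dye signal; 0% = forskolin plus galanin with DMSO and 100% = forskolin alone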
Target sequence (O60755 1-299 limits assumed): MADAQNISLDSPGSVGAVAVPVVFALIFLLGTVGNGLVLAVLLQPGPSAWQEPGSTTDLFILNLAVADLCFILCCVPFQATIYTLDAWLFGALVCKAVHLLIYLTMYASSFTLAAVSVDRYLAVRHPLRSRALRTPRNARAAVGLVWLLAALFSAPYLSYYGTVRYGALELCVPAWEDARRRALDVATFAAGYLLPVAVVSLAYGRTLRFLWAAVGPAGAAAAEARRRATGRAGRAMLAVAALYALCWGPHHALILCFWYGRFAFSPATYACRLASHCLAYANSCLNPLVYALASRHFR
NR2E3 ag-2: NR2E3 (human) agonism. Q9Y5X4. GST-NR2E3/biotin-RetCOR TR-FRET, 1536-well. inhibition of corepressor binding, % at 4.78 µM. 320,000 tested, 0.12% active. AID 2300;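 active means percent inhibition above the cutoff of mean plus 3 SD of all tested compounds, set per screening campaign, cut at about 20% in these data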;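 further: 0% = DMSO wells and 100% = biotin wells as full block of FRET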
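System: GST-NR2E3 and biotin-RetCOR proteins; probe or stimulus: 7 nM biotin-RetCOR; doses: compound at 4.8 µM, single dose; schedule: Compound–protein incubation for 5 h at 4 °C; detection: time-resolved FRET; read-out: percent inhibition; controls: biotin wells as high control, 0.6% DMSO wells as low control; format: 1536-well plates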
697 NFkB inh: lowers PMA/ionomycin-induced NF-kB signal in 697 B cells. 330,000 tested, 0.33% active. 697 B-cell NF-kB luciferase reporter, 16 h. inhibition, % at 4 µM. AID 435022; in the data active means inhibition above about 35%
Gli-Sufu block: Gli-Sufu pathway antagonism; Sufu-KO-LIGHT fibroblasts, Gli luciferase reporter luminescence; inhibition, % at 5 µM; 340,000 tested, 0.74% active;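 active means inhibition above about 55%, limit read from the data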;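 further: 0% = DMSO-treated cells and 100% = wells with medium but no cells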
GalR3 antag conf: confirmation of human galanin receptor 3 antagonists. AID 652245. 1,600 tested, 59% active. shares compounds with GalR3 antagonist. HEK293 GalR3 CNG cAMP biosensor, membrane potential fluorescence; galR3 fused to GalR1 carboxy tail; challenged with forskolin and galanin at EC90. inhibition, % at 3 µM;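 active means inhibition above the primary screen's cutoff, the mean inhibition of all screened compounds plus 3 SD, cut at about 13% in these data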;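 further: 0% = forskolin plus galanin and 100% = forskolin alone with DMSO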
HEK-CNG parental: parental cell agonism counter-screen for GalR3 antagonists. shares compounds with GalR3 antagonist. HEK293-CNG parental cells, cAMP membrane potential fluorescence; normalised: DMSO wells 0%, forskolin wells 100%. activation, % at 3 µM. 1,600 tested, 10% active; in the data active means activation above about 1.3%
Active calls of the source: *; x = no result given.

SMILES	Jurkat NFkB inh	NR2E3 ag-1	GalR3 antagonist	NR2E3 ag-2	697 NFkB inh	Gli-Sufu block	GalR3 antag conf	HEK-CNG parental
CCCn1nc(C(=O)NNC(=O)CCCOc2ccc(C)cc2)c2ccccc2c1=O	5	-25	86*	-2	-11	1	90*	1
CCn1cc(CNC(=O)c2cc(COc3ccc(F)cc3Cl)on2)cn1	13	-1	-3	3	-48	3	x	x
Cc1sc(NC(=O)c2oc3ccccc3c2C)c(C#N)c1C	-19	-19	x	-3	1	-11	x	x
O=C(Cn1nnc(N2CCOCC2)n1)NN=Cc1ccccc1Cl	x	x	-6	x	x	x	x	x
CC(C)C(=O)NC(c1ccccc1)c1cc([N+](=O)[O-])c2cccnc2c1O (stereo not drawn)	13	20	-5	2	-74	2	x	x
Cc1[nH]c(=O)c(C#N)cc1-c1ccccc1	-4	-10	20*	2	6	5	20*	0
COC(=O)C1=C(C)N(C)C(=NCc2ccccc2C(F)(F)F)NC1CCc1ccccc1 (stereo not drawn)	x	x	-2	x	x	x	x	x
O=C(CN1CCOCC1)N/N=C/c1ccc(-c2cccc(Cl)c2Cl)o1	-5	-8	1	3	0	-13	x	x
O=C(COC(=O)c1cccc(Br)c1)Nc1ccc2[nH]c(=O)[nH]c2c1	-3	-1	32*	0	-7	-10	49*	0
Cc1ccc2nc(-c3cccc(Br)c3)c(Cc3ccsc3)n2c1	x	x	-6	x	x	x	x	x
NC(=O)C1CCN(C(=O)CCC(=O)c2ccc(Br)cc2)CC1	7	-12	5	2	-12	-2	x	x
O=C(Nc1cc(Cl)ccc1N1CCOCC1)C1=COCCO1	-2	-2	-4	1	-7	-12	x	x
CCN1/C(=C/c2ccc3cc(C)cc(C)c3[n+]2CC)Sc2cc(C)ccc21	x	91*	49*	x	x	90*	58*	9.7*
O=Cc1cn(-c2ccccc2)nc1-c1cc2ccccc2oc1=O	12	-2	-4	5	25	2	x	x
CCCCCCCn1c2c(c(=N)c3c1CCC3)CCCC2	x	9	31*	x	x	90*	44*	6.0*
CCc1ccc(-c2nc(CN3CCC(C(=O)NCCN(CC)c4ccccc4)CC3)c(C)o2)cc1	7	8	-4	0	-13	-29	x	x
C[C@H](CO)N1C[C@H](C)[C@H](CN(C)C(=O)Nc2ccc(N3CCCCC3)cc2)OCc2cnnn2CCCC1=O	x	x	-4	x	x	x	x	x
Cc1ccc(Cn2ncc3c(N4CCN(Cc5ccc(Cl)cc5)CC4)ncnc32)cc1	48	-5	53*	0	-10	-3	69*	1
Cc1nn(Cc2ccc(C(=O)N3CCCC3)o2)c(C)c1[N+](=O)[O-]	-8	4	0	x	-10	-33	x	x
CCc1ccc(CN2CCN(C(=O)c3cccc(OC)c3OC)CC2)cc1	28	5	98*	3	-38	0	101*	0
O=C(CN(CCc1ccccc1)S(=O)(=O)c1ccc(Cl)cc1)N/N=C/c1ccc2c(c1)OCO2	13	12	13*	1	15	-2	-2	1.9*
Cc1c(CC(=O)NCCCCCC(=O)O)c(=O)oc2cc3c(cc12)CCC(C)(C)O3	-6	8	-1	x	11	-42	x	x
CC1C(=O)CC(c2ccc([N+](=O)[O-])cc2)NC1c1ccc([N+](=O)[O-])cc1 (stereo not drawn)	-1	-22	18*	-2	-10	22	17*	0
COC(=O)COc1ccc(S(=O)(=O)NCc2ccncc2)cc1	17	-21	96*	3	10	20	113*	-1
COc1cccc(CNC(=O)COC(=O)c2ccc(N3CCCC3=O)cc2)c1	x	-30	-5	x	x	x	x	x
SMILES	Jurkat NFkB inh	NR2E3 ag-1	GalR3 antagonist	NR2E3 ag-2	697 NFkB inh	Gli-Sufu block	GalR3 antag conf	HEK-CNG parental
Cn1c2ccccc2c2cnn(CC(=O)O)c(=O)c21	4	11	x	1	-1	1	1	1
Cc1cc(-c2ccc(S(=O)(=O)NCc3ccc(F)cc3)cc2)on1	4	24	1	2	-9	-8	x	x
COc1ccc(-c2coc3cc4oc(=O)cc(C)c4cc23)cc1F	36	1	-8	0	-13	9	x	x
CN(C)S(=O)(=O)c1ccc(C(=O)Nc2nc(-c3cc4ccccc4o3)cs2)cc1	34	28	93*	3	22	50	103*	-1
COc1ccc2c(c1)OC(=O)CC2c1cc(OC)c(OC)c(OC)c1 (stereo not drawn)	x	-26	13*	x	1	-2	4	0
CC(C)C(=O)N1CCC1(C)C(=O)Nc1ccc2cn[nH]c2c1 (stereo not drawn)	x	-1	-6	x	x	x	x	x
CC(C)=CCc1c2c(c3occ(-c4ccc(O)cc4)c(=O)c3c1O)C=CC(C)(C)O2	-22	-21	20*	5	-4	-3	24*	0
COc1cc2c(-c3ccc4cc[nH]c4c3)c(-c3ccc(C#N)cc3)oc(=O)c2cc1OC	-17	8	-8	3	-45	21	x	x
CCOc1cccc(Nc2cc3n(c(=O)n2)CCc2cc(OC)c(OC)cc2-3)c1	9	-13	16*	2	18	5	56*	0
COc1cccc(-n2c(C)c(C(C)=O)c(C(C)=O)c2C)c1	2	-5	15*	0	0	-4	4	0
Nc1[nH]c(C(=O)c2ccc(Br)cc2)c(-c2ccncc2)c1C(=O)NCCc1c[nH]c2ccccc12	x	x	-7	x	x	x	x	x
CC1CCN(CCCNC(=O)C2CCC(CNS(=O)(=O)c3ccccc3)CC2)CC1 (stereo not drawn)	-22	-10	-1	2	-7	17	x	x
CCOC(=O)C1=CCN(S(=O)(=O)c2ccccc2Br)C1c1ccc(Cl)cc1 (stereo not drawn)	x	x	-9	x	x	x	x	x
CCCc1ccc(Oc2cc(C)nc(N3CCOCC3)n2)cc1	-19	-15	15*	2	-26	-15	9	0

Screening results: PubChem, several laboratories
